In ChEMBL document CHEMBL2057114, “Non-nucleoside inhibitors of the measles virus RNA-dependent RNA polymerase: synthesis, structure-activity relationships, and pharmacokinetics” (J Med Chem, 2012):
Converted amounts (≈) assume the structure as drawn.

Tests used:
Measles morbillivirus [1] = assay: Antiviral activity against Measles virus Alaska infected african green monkey Vero cells expressing human SLAM assessed as decrease in virus-induced cytopathic effect; assay type: functional, organism-based
[2] = Solubility of the compound at pH 7.4 by nephelometric analysis; assay type: physicochemical; conditions: buffer
In short: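 Aqueous solubility was measured by nephelometry in buffer at pH 7.4.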

Measles morbillivirus [3] = assay: Antiviral activity against Measles virus Alaska infected african green monkey Vero cells expressing human SLAM assessed as decrease in viral titer at EC50 of cytopathic inhibition; assay type: functional, organism-based
Vero = assay: Cytotoxicity against african green monkey Vero cells after 24 hrs by MTT assay; assay type: cell-based; conditions: chlorocebus sabaeus
[4] = AUC (0 to t) in Sprague-Dawley rat at 50 mg/kg, po; assay type: ADME, organism-based; parameters: dose 50 mg/kg, route oral; conditions: plasma
In short: (§1)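 Oral gavage at 10 and 50 mg/kg to Sprague-Dawley rats, given as a suspension in PEG200/0.5% methylcellulose (10/90), n = 4 per group. Plasma concentration was followed over time, and PK parameters were estimated by non-compartmental analysis.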

Rattus norvegicus [5] = assay: Ratio of AUC for ERDRP-00519 to AUC for AS-136a in Sprague-Dawley rat at 10 to 50 mg/kg; assay type: ADME, organism-based; parameters: dose 10-50 mg/kg; conditions: in vivo
[6] = AUC (0 to infinity) in Sprague-Dawley rat at 10 mg/kg, po; assay type: ADME, organism-based; parameters: time infinity, dose 10 mg/kg, route oral; conditions: plasma; in short: as §1
[7] = Metabolic stability of the compound in human liver S9 fractions assessed as compound remaining after 1 hr; assay type: ADME, subcellular, S9 fraction; conditions: read-out: Stability
In short: (§2)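 Compound incubated one hour in liver S9 fraction, with the percentage of parent compound remaining as the readout.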

[8] = Cmax in Sprague-Dawley rat at 10 mg/kg, po; assay type: ADME, organism-based; parameters: dose 10 mg/kg, route oral; conditions: in vivo; in short: as §1
[9] = Cmax in Sprague-Dawley rat at 50 mg/kg, po; assay type: ADME, organism-based; parameters: dose 50 mg/kg, route oral; conditions: in vivo; in short: as §1
[10] = Tmax in Sprague-Dawley rat at 10 mg/kg, po; assay type: ADME, organism-based; parameters: dose 10 mg/kg, route oral; conditions: in vivo; in short: as §1
[11] = Half life in Sprague-Dawley rat at 50 mg/kg, po; assay type: ADME, organism-based; parameters: dose 50 mg/kg, route oral; conditions: in vivo; in short: as §1
Rattus norvegicus [12] = assay: Oral bioavailability in Sprague-Dawley rat at 10 mg/kg; assay type: ADME, organism-based; conditions: in vivo
In short: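 Rats were dosed 2 mg/kg i.v. and 10 mg/kg p.o., and oral bioavailability F was derived by comparing the two routes.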

[13] = AUC (0 to infinity) in Sprague-Dawley rat at 50 mg/kg, po; assay type: ADME, organism-based; parameters: time infinity, dose 50 mg/kg, route oral; conditions: plasma; in short: as §1
[14] = AUC (0 to t) in Sprague-Dawley rat at 10 mg/kg, po; assay type: ADME, organism-based; parameters: dose 10 mg/kg, route oral; conditions: plasma; in short: as §1
Caco-2 = assay: Efflux ratio of permeability in human Caco2 cells; assay type: ADME, cell-based
In short: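 Caco-2 bidirectional permeability assay, with efflux ratio calculated from the two transport directions.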

[15] = Half life in Sprague-Dawley rat at 10 mg/kg, po; assay type: ADME, organism-based; parameters: dose 10 mg/kg, route oral; conditions: in vivo; in short: as §1
Rattus norvegicus [16] = assay: Ratio of Cmax for ERDRP-00519 to Cmax for AS-136a in Sprague-Dawley rat at 10 to 50 mg/kg; assay type: ADME, organism-based; parameters: dose 10-50 mg/kg; conditions: in vivo
[17] = Tmax in Sprague-Dawley rat at 50 mg/kg, po; assay type: ADME, organism-based; parameters: dose 50 mg/kg, route oral; conditions: in vivo; in short: as §1
Measles morbillivirus [18] = assay: Inhibition of Measles virus RdRp expressed in baby hamster BSR-T7/5 cells by firefly luciferase mini replicon assay; assay type: cell-based
In short: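 BSR-T7/5 cells were transfected with plasmids encoding MeV L, N and P plus a firefly luciferase minigenome reporter, then incubated with a range of inhibitor concentrations or vehicle. Luciferase activity in cell lysates was read 36 h post-transfection relative to vehicle, and dose-response curves were built; three experiments.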

[19] = Metabolic stability of the compound in mouse liver S9 fractions assessed as compound remaining after 1 hr; assay type: ADME, subcellular, S9 fraction; conditions: read-out: Stability; in short: as §2

Structure (SMILES) | EC50 (Measles morbillivirus [1]) [µM] | solubility kinetic [2] [µg/mL] | also measured
CN(C)CC1CCCCN1S(=O)(=O)c1ccc(NC(=O)c2cc(C(F)(F)F)nn2C)cc1 (configuration not stated) | > 150 | – | –
CCOC(=O)CCC1CCCCN1S(=O)(=O)c1ccc(NC(=O)c2cc(C(F)(F)F)nn2C)cc1 (configuration not stated) | 6.7 | – | –
Cn1nc(C(F)(F)F)cc1C(=O)Nc1ccc(S(=O)(=O)N2CCCCC2CN2CCOCC2)cc1 (configuration not stated) | 9.3 | – | –
Cn1nc(C(F)(F)F)cc1C(=O)Nc1ccc(S(=O)(=O)c2ccccc2O)cc1 | 4.5 | 67 (≈ 158 µM) | –
Cn1nc(C(F)(F)F)cc1C(=O)Nc1ccc(S(=O)(=O)N2CCCCC2COCCO)cc1 (configuration not stated) | 8.3 | – | –
Cn1nc(C(F)(F)F)cc1C(=O)Nc1ccc(S(=O)(=O)N2CCCC[C@H]2CCN2CCOCC2)cc1 | 2.5 | 60 (≈ 113 µM) | AUC(0-t) [4]: 3520 ng·h/mL; Ratio (Rattus norvegicus [5]): 10; AUC(0-inf) [6]: 818 ng·h/mL; remaining at 1 h [7]: 24%; Cmax [8]: 195 ng/mL; Cmax [9]: 823 ng/mL; Tmax [10]: 1.1 h; EC50 (Measles morbillivirus [3]): 0.06 µM; half-life [11]: 6.5 h; F (Rattus norvegicus [12]): 39%; AUC(0-inf) [13]: 7860 ng·h/mL; CC50 (Vero): > 75 µM; AUC(0-t) [14]: 683 ng·h/mL; Ratio (Caco-2): 2.6; half-life [15]: 2.2 h; Ratio (Rattus norvegicus [16]): 10; Tmax [17]: 1.5 h; inhibition (Measles morbillivirus [18]): Dose-dependent effect
Cn1nc(C(F)(F)F)cc1C(=O)Nc1ccc(S(=O)(=O)N2CCCC[C@H]2CCO)cc1 | 3.1 | – | –
Cn1nc(C(F)(F)F)cc1C(=O)Nc1ccc(S(=O)(=O)N2CCCCC2CN)cc1 (configuration not stated) | 55 | – | –
C=Cc1ccccc1S(=O)(=O)c1ccc(NC(=O)c2cc(C(F)(F)F)nn2C)cc1 | > 50 | – | –
Cn1nc(C(F)(F)F)cc1C(=O)Nc1ccc(S(=O)(=O)N2CCCCC2CN=[N+]=[N-])cc1 (configuration not stated) | 1.5 | – | –
Cn1nc(C(F)(F)F)cc1C(=O)Nc1ccc(S(=O)(=O)N2CCCCC2)cc1 | 2 | < 15 | remaining at 1 h [7]: 69%; CC50 (Vero): > 75 µM; remaining at 1 h [19]: 79%; Ratio (Caco-2): 1.1; inhibition (Measles morbillivirus [18]): Dose-dependent effect
Cn1nc(C(F)(F)F)cc1C(=O)Nc1ccc(S(=O)(=O)c2ccccc2CO)cc1 | 3.5 | 46 (≈ 105 µM) | CC50 (Vero): > 75 µM

Now from value to compound, other results behind:

EC50 (Measles morbillivirus [1]) [µM] | solubility kinetic [2] [µg/mL] | Structure (SMILES) | also measured
2.7 | – | Cn1nc(C(F)(F)F)cc1C(=O)Nc1ccc(S(=O)(=O)N2CCCCC2CCCO)cc1 (configuration not stated) | –
3.8 | – | COCOCC1CCCN(S(=O)(=O)c2ccc(NC(=O)c3cc(C(F)(F)F)nn3C)cc2)C1 (configuration not stated) | –
4.6 | 55 (≈ 104 µM) | Cn1nc(C(F)(F)F)cc1C(=O)Nc1ccc(S(=O)(=O)N2CCCCC2CCN2CCOCC2)cc1 (configuration not stated) | –
2.7 | 62 (≈ 135 µM) | Cn1nc(C(F)(F)F)cc1C(=O)Nc1ccc(S(=O)(=O)N2CCCCC2CCO)cc1 (configuration not stated) | EC50 (Measles morbillivirus [3]): 0.1 µM; CC50 (Vero): > 75 µM
6.8 | – | CCOC(=O)/C=C/C1CCCCN1S(=O)(=O)c1ccc(NC(=O)c2cc(C(F)(F)F)nn2C)cc1 (configuration not stated) | –
> 75 | – | Cn1nc(C(F)(F)F)cc1C(=O)Nc1ccc(S(=O)(=O)c2ccccc2CN2CCOCC2)cc1 | –
1.5 | – | COCOCC1CCCCN1S(=O)(=O)c1ccc(NC(=O)c2cc(C(F)(F)F)nn2C)cc1 (configuration not stated) | –
3.1 | < 15 | COc1ccccc1S(=O)(=O)c1ccc(NC(=O)c2cc(C(F)(F)F)nn2C)cc1 | CC50 (Vero): > 75 µM
8.3 | – | Cn1nc(C(F)(F)F)cc1C(=O)Nc1ccc(S(=O)(=O)N2CCCC[C@@H]2CCO)cc1 | –
2.8 | 22 (≈ 53.7 µM) | Cn1nc(C(F)(F)F)cc1C(=O)Nc1ccc(S(=O)(=O)c2ccccc2)cc1 | EC50 (Measles morbillivirus [3]): 0.09 µM; CC50 (Vero): > 75 µM
14 | – | CC(=O)NCC1CCCCN1S(=O)(=O)c1ccc(NC(=O)c2cc(C(F)(F)F)nn2C)cc1 (configuration not stated) | –
2.8 | 61 (≈ 137 µM) | Cn1nc(C(F)(F)F)cc1C(=O)Nc1ccc(S(=O)(=O)N2CCCCC2CO)cc1 (configuration not stated) | CC50 (Vero): > 75 µM
3.7 | – | Cn1nc(C(F)(F)F)cc1C(=O)Nc1ccc(S(=O)(=O)N2CCCCC2/C=C/CO)cc1 (configuration not stated) | –
16 | – | COCOCC1CCN(S(=O)(=O)c2ccc(NC(=O)c3cc(C(F)(F)F)nn3C)cc2)CC1 | –
25 | – | CCOC(=O)COCC1CCCCN1S(=O)(=O)c1ccc(NC(=O)c2cc(C(F)(F)F)nn2C)cc1 (configuration not stated) | –
4.5 | – | CC(=O)Oc1ccccc1S(=O)(=O)c1ccc(NC(=O)c2cc(C(F)(F)F)nn2C)cc1 | –
